Only some compounds are listed: those with a hit (about 5.3% of all), similar ones and a draw of the others.
PLK1 PBD inh = blocks phosphopeptide binding to human Plk1 polo box domain | inhibition, %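 (tested at about 20 µM)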 | Plk1 PBD phosphopeptide binding, fluorescence polarization | P53350 | 97,000 tested, 0.13% active | AID 693; in the data active = inhibition above about 34%, passing the limit was not always enough
Target sequence (P53350 whole entry, looked up, the tested form may be a part): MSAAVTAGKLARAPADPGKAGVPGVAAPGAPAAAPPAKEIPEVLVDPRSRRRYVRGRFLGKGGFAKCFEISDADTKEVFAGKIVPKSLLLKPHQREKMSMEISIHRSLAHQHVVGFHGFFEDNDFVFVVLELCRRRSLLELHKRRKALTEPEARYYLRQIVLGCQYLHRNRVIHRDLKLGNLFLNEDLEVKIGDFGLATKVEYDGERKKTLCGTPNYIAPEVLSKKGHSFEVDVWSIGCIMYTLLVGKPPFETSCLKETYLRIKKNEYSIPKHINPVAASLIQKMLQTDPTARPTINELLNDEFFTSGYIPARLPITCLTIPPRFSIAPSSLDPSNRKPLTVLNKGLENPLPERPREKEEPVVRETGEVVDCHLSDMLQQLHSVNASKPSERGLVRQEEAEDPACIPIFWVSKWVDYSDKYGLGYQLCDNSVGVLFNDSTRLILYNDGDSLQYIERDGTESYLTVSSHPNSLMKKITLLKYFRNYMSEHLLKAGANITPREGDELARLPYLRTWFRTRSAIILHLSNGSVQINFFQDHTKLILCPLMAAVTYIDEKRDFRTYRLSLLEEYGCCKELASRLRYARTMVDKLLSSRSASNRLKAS
FAK inh = inhibitors of human focal adhesion kinase; biochemical FAK kinase activity assay; inhibition, %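 (tested at 7 µM)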; Q05397; 97,000 tested, 0.84% active; in the data active = inhibition above about 19%;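 note: 0% = DMSO and 100% = reference compound high control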
PLK1 inh = inhibitors of human PLK1 kinase; recombinant PLK1 kinase, TR-FRET peptide phosphorylation; 97,000 tested, 0.53% active; AID 619; inhibition, % at 10 µM;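 active = inhibition of 50% or more in the single-concentration screen; inactive = inhibition below 50%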;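 note: 0% = DMSO max control and 100% = H-89 dihydrochloride min control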
Rev-RRE block = disrupts HIV-1 Rev binding to RRE RNA; Rev peptide-RRE RNA binding, FRET; 97,000 tested, 0.79% active; inhibition, % at 8 µM; P05866;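 active = inhibition above the screen-wide mean plus 3 SD, cut at about 35% in these data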;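 note: 0% = median DMSO wells and 100% = median Neomycin B control wells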
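Test system: Cy5-tagged RRE RNA duplex with fluorescein-tagged Rev peptide | Read-out: % inhibition of FRET ratio versus controls | Probe or stimulus: Labelled Rev peptide | Incubation: 5 min RNA-compound premix plus 15 min binding step, 25 °C | Technique: FRET fluorescence readout | Benchmarks: DMSO low control, neomycin B high control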
Cav3 T inh = human Cav3.2 channel inhibition, primary screen | Cav3.2-expressing cells, Fluo-4 calcium fluorescence FDSS; active compounds read low | B-score at 10 µM | AID 449739 | 100,000 tested, 4% active | O95180;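 active = single-dose well whose peak fluorescence ratio is a statistical outlier from its plate by either plate-standardised score or position-corrected B-score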
EphB4 ephrin blk = blocks human EphB4 binding to ephrin-B2 | P54760 | EphB4 LBD / TNYL-RAW-Alexa532 peptide, fluorescence polarization | inhibition, % at 7 µM | 97,000 tested, 0.15% active | AID 720;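 active = inhibition above the screen-wide mean inhibition plus 3 SD, cut at about 15% in these data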;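 note: 0% = DMSO wells and 100% = excess unlabeled TNYL-RAW peptide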
Starred values were filed as active, the others as inactive; . = not tested or not shown; [ ] = another dose, or the depositor's remark.

SMILES	PLK1 PBD inh	FAK inh	PLK1 inh	Rev-RRE block	Cav3 T inh	EphB4 ephrin blk
S=C(NCCC(c1ccccc1)c1ccccc1)Nc1ccccc1Cl	3	-2	-5	4	-3.4	3
O=C(NCc1ccc2c(c1)OCO2)C1CCC(CNS(=O)(=O)c2cccc3nsnc23)CC1 (centres undefined)	-10	-3	-10	5	-1	4
CC(C)N1CC=C2C(C#N)=C(N)C(C#N)(C#N)C(c3ccccc3)C2C1 (centres undefined)	-4	-2	3	91*[fluorescence artefact?]	-2	-2
O=C(CN(Cc1ccccc1)C(=O)c1cc2c(s1)CCC2)NCc1cccs1	8	11	-5	7	-4.5*	8
N#Cc1c(-c2ccccc2)c(-c2ccccc2)nn(CC(=O)NNC(=O)Nc2ccc(Cl)c(Cl)c2)c1=O	8	3	-7	7	-6.5*	-7
Cc1ccccc1-c1nc2ccccc2c(=O)n1C1CCS(=O)(=O)C1 (centres undefined)	-12	0	-9	0	0.34	-7
Cc1nc(Cl)c(C(=O)NC(=O)Nc2cccc(C(F)(F)F)c2)c(C)c1[N+](=O)[O-]	-6	-2	-2	18	-0.044	1
CCCN(c1nc(C)cc(OC)n1)S(=O)(=O)c1ccccc1	-12	-1	-7	10	-4.7*	3
[C-]#[N+][C@H](O[C@@H]1O[C@H](CO)[C@@H](O)[C@H](O)[C@H]1O)c1ccccc1	.	.	.	.	-5.7*	.
Cn1c(=O)c2c(SCc3ccccn3)nc(CC(C)(C)C)nc2n(C)c1=O	1	1	-10	4	-5.9*	6
COC(=O)c1cccc(N(C(=O)c2cnccn2)C(C(=O)NC2CCCCC2)c2cn(C)nc2C)c1 (centres undefined)	-6	-7	-2	-7	1.1	-2
NCCCC(=O)N1c2ccccc2Sc2ccccc21	6	0	66*	-9	.	-3
COc1ccc(NC(=O)C2CCCN(c3c4c(nc5ncnn35)CCC4)C2)cc1OC (centres undefined)	-12	-1	-5	10	3.3*	5
CC(=O)Nc1c(C(=O)NCc2ccccc2)nnn1Cc1ccccc1	25	2	-9	0	-0.6	-4
CCOC(=O)C1=C(CSc2nc(-c3ccncc3)ccc2C#N)OC(N)=C(C#N)C1c1cccnc1 (centres undefined)	.	.	.	.	-5*	.
Cc1ccc(S(=O)(=O)NCCC(=O)NC2CCCC2)cc1	23	-1	-4	7	.	-9
O=C1c2[nH]nc(-c3ccccc3O)c2C(c2cccc(Cl)c2)N1Cc1ccco1 (centres undefined)	-23	1	0	8	-4.3*	-1
N#C/C(=C\c1ccccc1)c1nc2ncccc2[nH]1	-13	-1	14	10	1.1	4
CC(C)CC(COCc1ccc(Cl)cc1)N1CCN(C(=O)c2ccc(Cl)cc2Cl)CCC1=O (centres undefined)	.	.	.	.	-2.4	.
C=C1CCN([C@@H](C)C(=O)NCCCCCC)S(=O)(=O)c2ccccc21	.	.	.	.	0.26	.
O=C(c1c[nH]c2ccc(S(=O)(=O)N3CCC4(CC3)OCCO4)cc2c1=O)N1CCOCC1	4	4	-5	9	-0.37	17*
CC(C)C(c1nnnn1Cc1ccccc1)N(Cc1ccco1)Cc1cccs1 (centres undefined)	-12	2	-14	3	-0.97	-9
CCc1ccc(S(=O)(=O)NCc2csc(-c3ccccc3)n2)s1	-35	1	-8	20	-3.2*	-3
O=C(c1cccc(Cl)c1)N1CCC(=O)N(C(COCc2ccccc2)Cc2ccccc2)CC1 (centres undefined)	.	.	.	.	-1.4	.
COc1ccc(OCC(=O)N2CCN(c3cccc(C(F)(F)F)c3)CC2)cc1	8	-4	-6	11	-6.9*	12
SMILES	PLK1 PBD inh	FAK inh	PLK1 inh	Rev-RRE block	Cav3 T inh	EphB4 ephrin blk
CCCn1c(CNc2ccc(Br)cc2)nc2ccccc21	11	10	-1	22	-5.3*	4
Cc1noc(C)c1CSc1nc2ccccc2c(=O)n1-c1ccc(Cl)cc1	-15	3	-3	10	-2.9	-4
CCCCNC(=O)c1c(CSc2ccccc2)noc1C(=O)NCc1ccccc1	.	.	.	.	0.84	.
COC(=O)C1=C(C(=O)OC)[C@@H]2N(Cc3ccccc3)c3ccccc3[C@@]23C[C@@H](C(=O)OC)N=C3N1	.	.	.	.	0.15	.
O=C(CSc1nnc(Cn2nnc3ccccc32)o1)N(Cc1ccc(Cl)cc1)c1ccccc1	17	1	4	8	-6*	-3
CCC(COC(=O)Nc1cccc(C)c1)NC(=O)OCC(C)C (centres undefined)	3	-8	-3	5	-4.7*	4
Cc1cccc(C)c1NC(=O)CSc1nnc(Cn2nnc(-c3ccccc3)n2)n1-c1ccccc1	-3	1	-13	3	-6.2*	-1
Cc1ccccc1-n1nc2c(c1NC(=O)c1ccc(Br)o1)CSC2	-4	-2	-12	-2	-4.7*	-4
COc1ccc(CCn2c(C)cc(C(=O)CSc3nnnn3-c3ccccc3)c2C)cc1	9	1	-9	8	-0.28	4
COc1cc([N+](=O)[O-])ccc1NC(=O)CCCOc1cccc(C)c1	-12	1	1	17	-3.4*	8
CCC(C)[C@H](NC(=O)OC(C)(C)C)C(=O)N/N=C/C1=Cc2ccccc2OC1 (some centres undefined)	-4	3	-6	6	-5.3*	-6
C#CCNC(=O)C1=C[C@H](C)[C@@H](CCCO)[C@H](OCC)O1	.	.	.	.	0.067	.
Cc1ccccc1NC(=S)NC(NC(=O)C(C)(C)C)C(Cl)(Cl)Cl (centres undefined)	-15	2	2	-1	-0.8	6
C=CCn1c(SCC(=O)Nc2cccc3ccccc23)nnc1-c1cnccn1	14	3	13	-2	0.26	2
N=c1c(C(=O)NCc2ccc(F)cc2)cc2c(=O)n3ccccc3nc2n1Cc1cccnc1	4	8	-2	37*	-0.46	-9
CC(=O)N(Cc1ccc(F)cc1)C1=C(NCc2ccccc2)C(=O)c2ccccc2C1=O	-5	10	-10	11	-5.1*	1
C#CCCOC(=O)N1C2=NC(C(=O)OC)=C(C(=O)OC)[C@@H]3N(Cc4ccccc4)c4ccccc4[C@]23C[C@H]1C(=O)OC	.	.	.	.	-3	.
c1ccc(-c2noc(CSc3nnnn3-c3ccccc3)n2)cc1	35	0	7	6	-5*	2
Cc1cc(C)cc(SCc2noc(C(=O)NCCC(C)C)c2C(=O)NCCC(C)C)c1	.	.	.	.	-0.26	.
COc1ccccc1NC(=O)c1nnn(Cc2ccccc2)c1NC(=O)C(F)(F)F	0	-10	-16	0	-7.7*	-9
CCc1cc(/C(Cc2ccc3ccccc3n2)=N\O)c(O)cc1O	-7	2	-8	11	-3.9*	-3
CCOC(=O)C1=C(C)N(CCCC(=O)O)C(=O)NC1c1cccc(OC)c1 (centres undefined)	.	.	.	.	0.23	.
